Assay results from ChEMBL document CHEMBL4321820, “Identification and Optimization of Mechanism-Based Fluoroallylamine Inhibitors of Lysyl Oxidase-like 2/3” (J Med Chem, 2019).
pIC50: −log10 of the molar value. The source made the active and inactive calls. The calls are words filed in the database; no cut-off is given here.

Key:
[1] = system: Mus musculus; assay: Effect on plasma ALT level in CCl4-induced BALB/c mouse model of liver fibrosis at 15 mg/kg, po administered once daily for 6 weeks; format: ADME, organism-based; conditions: in vivo, 1008 h
Summary of the method: (§1)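 CCl4 liver fibrosis in female BALB/c mice: CCl4 i.p. (1 mL/kg 25% in olive oil) twice weekly for 6 weeks, sacrifice 48 h after final injection. Oral once-daily dosing weeks 1-6 or weeks 4-6; imatinib 50 mg/kg daily weeks 1-6. ALT and AST measured in plasma.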

[2] = system: Mus musculus; assay: Antifibrotic activity in CCl4-induced BALB/c mouse model of liver fibrosis assessed as reduction in liver fibrosis area at 5 to 15 mg/kg, po administered once daily at week 4 to 6 by alpha-SMA staining based microscopy; format: functional, organism-based
Summary of the method: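 Female BALB/c mice given CCl4 i.p. (1 mL/kg of 25% CCl4 in olive oil) twice weekly for 6 weeks; sacrificed 48 h after last dose. Test articles oral, once daily: prophylactic weeks 1-6 or therapeutic weeks 4-6; imatinib control 50 mg/kg daily weeks 1-6. One formalin-fixed liver lobe stained for Picro Sirius Red and α-SMA; fibrotic area as % of total liver area; mean ± SEM, one-way ANOVA with Dunnett's test.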

[3] = system: Mus musculus; assay: Effect on plasma ALT level in CCl4-induced BALB/c mouse model of liver fibrosis at 5 to 15 mg/kg, po administered once daily at week 4 to 6; format: ADME, organism-based; conditions: in vivo; summary of the method: as §1
[4] = biological target: T1, Lysyl oxidase homolog 2 (Mus musculus, UniProt P58022); assay: Inhibition of recombinant mouse C-terminal His-tagged LOLX2 (26-776 residues) expressed in mouse myeloma cells using putrescine as substrate preincubated with enzyme for 30 mins followed by substrate addition and measured every 2.5 mins for 30 mins by Amplex-Red oxidation assay
T1 sequence (P58022 whole entry): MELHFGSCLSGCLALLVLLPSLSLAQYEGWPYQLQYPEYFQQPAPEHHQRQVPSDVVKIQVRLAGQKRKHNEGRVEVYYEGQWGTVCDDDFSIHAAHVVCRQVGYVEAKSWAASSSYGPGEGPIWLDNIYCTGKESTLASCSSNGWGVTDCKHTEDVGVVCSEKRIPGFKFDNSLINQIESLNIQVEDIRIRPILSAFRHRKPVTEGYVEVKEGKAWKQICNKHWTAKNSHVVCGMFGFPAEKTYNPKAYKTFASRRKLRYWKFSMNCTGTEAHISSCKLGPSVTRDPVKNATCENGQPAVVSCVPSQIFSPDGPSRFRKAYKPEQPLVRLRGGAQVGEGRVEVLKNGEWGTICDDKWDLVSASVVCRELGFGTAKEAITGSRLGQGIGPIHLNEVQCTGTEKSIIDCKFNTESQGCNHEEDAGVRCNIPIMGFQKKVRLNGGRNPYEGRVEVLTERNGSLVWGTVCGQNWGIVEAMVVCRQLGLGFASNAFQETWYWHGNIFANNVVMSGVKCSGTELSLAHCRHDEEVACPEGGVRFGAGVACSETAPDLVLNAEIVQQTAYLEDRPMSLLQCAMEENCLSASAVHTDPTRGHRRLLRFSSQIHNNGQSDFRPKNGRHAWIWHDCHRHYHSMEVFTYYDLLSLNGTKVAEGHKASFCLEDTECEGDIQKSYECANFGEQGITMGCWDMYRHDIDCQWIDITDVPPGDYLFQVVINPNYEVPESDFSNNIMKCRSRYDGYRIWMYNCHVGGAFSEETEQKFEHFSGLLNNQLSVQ
Summary of the method: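 LOXL2 enzyme preincubated with compound for 30 min at 37 °C, then Amplex Red (120 µM) / HRP (1.5 U/mL) mix containing 5 mM putrescine added. Buffer: 1.2 M urea, 50 mM sodium borate, pH 8.2. H2O2 fluorescence (ex 565/em 590) read every 2.5 min for 30 min at 37 °C; BAPN 100 µM as positive control; n≥2.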

[5] = Stability in human microsomes assessed as half life; format: ADME, Microsome
[6] = biological target: T2, Lysyl oxidase homolog 2 (Homo sapiens, UniProt Q9Y4K0); assay: Substrate activity at recombinant human C-terminal His-tagged […] (1-774 residues) expressed in mouse myeloma cells assessed as oxidative turnover at 30 uM measured after 30 mins by horseradish peroxidase-coupled amplex red reagent-based fluorescence assay relative to DMSO; format: ADME, cell-based; conditions: 0.5 h
T2 sequence (Q9Y4K0 whole entry): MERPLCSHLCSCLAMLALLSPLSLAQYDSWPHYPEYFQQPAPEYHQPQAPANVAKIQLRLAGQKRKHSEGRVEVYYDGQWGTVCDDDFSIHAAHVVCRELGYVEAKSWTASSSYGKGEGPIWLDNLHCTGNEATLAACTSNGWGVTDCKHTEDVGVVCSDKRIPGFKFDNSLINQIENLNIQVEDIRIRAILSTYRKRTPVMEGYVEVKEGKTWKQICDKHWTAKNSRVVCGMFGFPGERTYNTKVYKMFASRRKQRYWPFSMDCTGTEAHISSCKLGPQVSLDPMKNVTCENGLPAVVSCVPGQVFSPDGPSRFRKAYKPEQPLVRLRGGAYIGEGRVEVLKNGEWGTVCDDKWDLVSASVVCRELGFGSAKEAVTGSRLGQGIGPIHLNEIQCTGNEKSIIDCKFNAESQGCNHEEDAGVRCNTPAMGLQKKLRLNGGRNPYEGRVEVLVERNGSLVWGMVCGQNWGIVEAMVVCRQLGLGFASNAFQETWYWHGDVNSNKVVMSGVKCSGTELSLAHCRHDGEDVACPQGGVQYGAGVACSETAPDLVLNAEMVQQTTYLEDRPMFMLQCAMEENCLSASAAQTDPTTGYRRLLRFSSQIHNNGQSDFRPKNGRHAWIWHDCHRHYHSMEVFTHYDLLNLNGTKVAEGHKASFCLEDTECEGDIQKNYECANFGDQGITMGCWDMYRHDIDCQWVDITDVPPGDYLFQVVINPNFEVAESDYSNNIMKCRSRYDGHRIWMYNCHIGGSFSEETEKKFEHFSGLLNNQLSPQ
Summary of the method: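 LOXL2 incubated with compound, no substrate present. Hydrogen peroxide generation read by Amplex Red/HRP fluorescence (ex 565, em 590 nm). Oxidative turnover at 30 min expressed relative to DMSO.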

[7] = Stability in dog plasma assessed as half life
[8] = Stability in rat microsomes assessed as half life; format: ADME, Microsome
[9] = Protein binding in human plasma; format: ADME, cell-free; conditions: read-out: PPB (converted)

Row | SMILES | Activity [1] | inhibition [2] | Activity [3] | pIC50 [4] | half-life [5] [h] | fold change (FC) [6] | half-life [7] [h] | half-life [8] [h] | fraction unbound [9]
1 | CCOC(=O)c1ccc2c(c1)c(-c1cccc(S(=O)(=O)N(C)C)c1)c(C)n2C/C(F)=C/CN.Cl | Non-Toxic | Active | Non-Toxic |  |  |  |  |  | 
2 | Cc1c(-c2cccc(S(=O)(=O)N(C)C)c2)c2cc(C(=O)O)ccc2n1C/C(F)=C/CN.Cl |  |  |  | 8.22 | > 1.5 | 1 | > 2 | > 1.5 | 0.08
